For series [1] the following is noted: naked amantadine; ref [33], [54], [55]; cited from earlier work.
For another series, the system named is animal model. Particulars: repeated injections with high dose; ref [28]; cited from earlier work.
Series [2] concerns SARS-CoV-2 infection and symptomatology. Particulars: in vivo; cited from earlier work.
The conditions of series [3]: naked amantadine; ref [33], [54], [55]; cited from earlier work. The source holds these as a separate data set.
Series [4] has as its system RIG-I-like receptor (RLR) signaling pathway. The series is described as follows: Transcriptome sequencing analysis of lymph node immune cells. It is filed as in vivo, Balb/c mice. The settings on record: WGCNA; AAS (Fig. 4g) or naked amantadine (Fig S7).
For series [5], the system named is immunoregulatory cytokines such as interferons and tumor necrosis factors. The settings on record: in vivo and in vitro, ref [29], [30], [31], [32]; cited from earlier work.
The test system of series [6] is DC 2.4 cells. The series is described as follows: DC 2.4 activation by flow cytometry. The settings on record: 10 μg/mL, 24 h. In kind it is cell-based. In short, it runs like this: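 DC 2.4 cells (1 × 10^6 per well) were cultured 12 h, then exposed to 10 μg test compound or tetrapeptide for 24 h. Staining used DAPI live/dead for viability, anti-CD40 and anti-CD86 for maturation, and anti-IL-4 and anti-TNF-α for function. At least 50,000 cells per sample were read by flow cytometry.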
(In flow cytometry, cells or beads pass a laser one at a time.)

Series [7] deals with DC 2.4 cells. The series is described as follows: Cellular uptake inhibition. It is filed as cell-based. The settings on record: read-out: inhibition rate of AAS uptake by DCs. The method in brief:
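DC 2.4 cells were grown in DMEM with 10% FBS and penicillin/streptomycin at 37 °C, 5% CO2, then seeded at 5 × 10^5 per well for 24 h. Cells were pretreated 1 h with 5 μM cytochalasin B or cytochalasin D, then given 5 μg Cy5-labelled AAS for 2 h. They were washed in PBS/2% FBS, fixed in 2% paraformaldehyde for 10 min, and Cy5 uptake was read by flow cytometry.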

In series [8] the test system is SARS-CoV-2 B.1.351 pseudovirus. The settings on record: in vivo, ip.
In series [9] the test system is IKBKE kinase-dependent activity of IRF3. Particulars: ref [44]; cited from earlier work.
In series [10] the test system is SARS-CoV-2 B.1.617.2 pseudovirus. Particulars: in vivo, ip.
In the next series the test system is STING-dependent IRF3. Particulars: ref [44]; cited from earlier work.

This is an account of results in publication PMC8752318 (Nano Today, 2022).

SMILES strings stand for the structures.

As usually defined, the inhibition is the change of the read-out against control, counted positive when it falls.

Turning to `NC12CC3CC(CC(C3)C1)C2` [amantadine], the water solubility entry in series [1] is recorded as “unsatisfactory water solubility”. In addition, the adverse reactions entry in the series with animal model was “not observed”. Besides, the “prevention of SARS-CoV-2 infection and symptomatology” value in series [2] is “can prevent SARS-CoV-2 infection and symptomatology”. Further, in series [3], the “half-life period in vivo” value is recorded as “short half-life period”. The “protein-protein interaction (PPI) network key genes” value in series [4] is “three RLR signaling pathway-related genes (Oasl2, RIG-I and IRF3) located in the central position”. In addition, the “secretion of immunoregulatory cytokines” value in [5] is “increase the secretion of multiple immunoregulatory cytokines”. Moreover, the “immunostimulation activity against immune cells” value in the series on DC 2.4 cells [6] is reported as “possesses the immunostimulation activity”.
Regarding `C=C1[C@@H](C)[C@H]2[C@H](Cc3ccccc3)NC(=O)[C@]23[C@H](OC(C)=O)/C=C/[C@@](C)(O)C(=O)[C@@H](C)C/C=C/[C@H]3[C@@H]1O` [cytochalasin D], in the series with DC 2.4 cells [7], the inhibition at 5 µM worked out at 46%.
Take `CN(C)c1ccc(C(=C2C=CC(=[N+](C)C)C=C2)c2ccccc2)cc1.CN(C)c1ccc(C(=C2C=CC(=[N+](C)C)C=C2)c2ccccc2)cc1.O=C(O)C(=O)O.O=C([O-])C(=O)O.O=C([O-])C(=O)O` [malachite green oxalate]: the “decrease of neutralizing antibody against B.1.351 vs AAS+RBD group” value in series [8] is 4 fold.
Take `C=C1[C@@H](C)[C@H]2[C@H](Cc3ccccc3)NC(=O)[C@]23OC(=O)/C=C/[C@H](O)CCC[C@@H](C)C/C=C/[C@H]3[C@@H]1O` [cytochalasin B]: the inhibition at 5 µM with DC 2.4 cells [7] amounted to 11.7%.
Turning to `CCn1c(-c2nonc2N)nc2c(C#CC(C)(C)O)ncc(OC[C@H]3CCCNC3)c21` [GSK690693], in [9], the “inhibition of IKBKE kinase-dependent activity of IRF3 (GSK690693)” value is recorded as “inhibit the IKBKE kinase-dependent activity of IRF3”. Also, the “decrease of neutralizing antibody against B.1.351 vs AAS+RBD group” value in [8] was determined as 7 fold. In series [10], the “decrease of neutralizing antibody against B.1.617.2 vs AAS+RBD group” value came out at 6 fold. Besides, in the series with STING-dependent IRF3, the “inhibition of STING-dependent IRF3 activation” value is listed as “inhibit the activation of STING-dependent IRF3”.
